From ChEMBL document CHEMBL1134691, “3-Phenyl-5-acyloxymethyl-2H,5H-furan-2-ones: synthesis and biological activity of a novel group of potential antifungal drugs” (2001)
Values after ≈ are worked out from the molar mass of the structure shown.

What was measured:
Pichia kudriavzevii [1] = test: Inhibition of Candida krusei E28 growth for 24 hours in vitro.; format: functional; settings: Pichia kudriavzevii, 24 h; read-out: MIC
Procedure, shortened: (§1)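 NCCLS M27-A broth microdilution in RPMI 1640 with L-glutamine and 0.165 M MOPS, pH 7.0. Isolates kept on Sabouraud dextrose agar. Inoculum 5 × 10^3 cfu/mL final. Compounds were diluted in DMSO (≤2% final) and tested in 2-fold dilutions of 1000–0.24 µmol/L. Incubation at 35 °C, OD540 read at 24 and 48 h. MIC = 80% growth inhibition versus control; assays run twice in duplicate.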

Trichosporon beigelii [2] = test: Inhibition of Trichosporon beigelli 1188 for 24 hours in vitro.; format: functional; settings: Trichosporon beigelii, 24 h; read-out: MIC
Procedure, shortened: (§2)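 Microdilution following NCCLS M27-A. Medium: RPMI 1640 with L-glutamine, 0.165 M MOPS, pH 7.0. Final inoculum 5 × 10^3 cfu/mL. Compounds dissolved in DMSO, final ≤2%, serially halved from 1000 to 0.24 µmol/L. Incubated at 35 °C and read at 24 and 48 h. MIC defined as 80% inhibition of control growth; run twice in duplicate.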

Candida tropicalis [3] = test: Inhibition of Candida tropicalis 156 growth for 24 hours in vitro.; format: functional; settings: Candida tropicalis, 24 h; read-out: MIC; procedure, shortened: as §1
Pichia kudriavzevii [4] = test: Inhibition of Candida krusei ATCC 6258 growth for 48 hours in vitro.; format: functional; settings: Pichia kudriavzevii, ATCC 6258, 48 h; read-out: MIC; procedure, shortened: as §1
Clavispora lusitaniae [5] = test: Inhibition of Candida lusitaniae 2446/I growth for 48 hours in vitro.; format: functional; settings: Clavispora lusitaniae, 48 h; read-out: MIC; procedure, shortened: as §1
Candida albicans [6] = test: Inhibition of Candida albicans ATCC 90028 for 48 hours in vitro.; format: functional; settings: Candida albicans, ATCC 90028, 48 h; read-out: MIC; procedure, shortened: as §1
Nakaseomyces glabratus [7] = test: Inhibition of Candida glabrata 20/I growth for 48 hours in vitro.; format: functional; settings: Nakaseomyces glabratus, 48 h; read-out: MIC; procedure, shortened: as §1
Aspergillus fumigatus [8] = test: Inhibition of Aspergillus fumigatus 231 growth for 24 hours in vitro.; format: functional; settings: Aspergillus fumigatus, 24 h; read-out: MIC
Procedure, shortened: (§3)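 Filamentous isolates tested by microdilution per NCCLS M27-A in RPMI 1640 plus L-glutamine, buffered with 0.165 M MOPS to pH 7.0. Final inoculum 5 × 10^3 cfu/mL. Compounds in DMSO (final ≤2%), 2-fold series over 1000–0.24 µmol/L. Plates held at 35 °C and read visually after 24 and 48 h. MIC taken as 80% inhibition of control growth; determined twice in duplicate.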

Aspergillus fumigatus [9] = test: Inhibition of Aspergillus fumigatus 231 growth for 48 hours in vitro.; format: functional; settings: Aspergillus fumigatus, 48 h; read-out: MIC; procedure, shortened: as §3
Pichia kudriavzevii [10] = test: Inhibition of Candida krusei E28 growth for 48 hours in vitro.; format: functional; settings: Pichia kudriavzevii, 48 h; read-out: MIC; procedure, shortened: as §1
Candida albicans [11] = test: Inhibition of Candida albicans ATCC 44859 growth for 24 hours in vitro.; format: functional; settings: Candida albicans, ATCC 44859, 24 h; read-out: MIC; procedure, shortened: as §1
Candida tropicalis [12] = test: Inhibition of Candida tropicalis 156 growth for 48 hours in vitro.; format: functional; settings: Candida tropicalis, 48 h; read-out: MIC; procedure, shortened: as §1
Candida parapsilosis [13] = test: Inhibition of Candida parapsilosis ATCC 22019 growth for 48 hours in vitro.; format: functional; settings: Lodderomyces parapsilosis, ATCC 22019, 48 h; read-out: MIC; procedure, shortened: as §1
[14] = Inhibition of Trichophyton mentagrophytes 445 growth for 72 hours in vitro.; format: functional, Arthroderma benhamiae; settings: Trichophyton benhamiae, 72 h; read-out: MIC
Procedure, shortened: (§4)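 Dermatophyte grown in MOPS-buffered (0.165 M, pH 7.0) RPMI 1640 containing L-glutamine, in an M27-A microdilution format. Inoculum 5 × 10^3 cfu/mL final. Compounds from DMSO stocks (≤2% final), 2-fold dilutions 1000–0.24 µmol/L. Incubated at 35 °C, growth judged visually at 72 and 120 h. MIC endpoint is 80% inhibition relative to control; measured twice in duplicate.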

Candida albicans [15] = test: Inhibition of Candida albicans ATCC 44859 growth for 48 hours in vitro.; format: functional; settings: Candida albicans, ATCC 44859, 48 h; read-out: MIC; procedure, shortened: as §1
[16] = Inhibition of Trichophyton mentagrophytes 445 growth for 120 hours in vitro.; format: functional, Arthroderma benhamiae; settings: Trichophyton benhamiae, 120 h; read-out: MIC; procedure, shortened: as §4
Nakaseomyces glabratus [17] = test: Inhibition of Candida glabrata 20/I growth for 24 hours in vitro.; format: functional; settings: Nakaseomyces glabratus, 24 h; read-out: MIC; procedure, shortened: as §1
Pichia kudriavzevii [18] = test: Inhibition of Candida krusei ATCC 6258 growth for 24 hours in vitro.; format: functional; settings: Pichia kudriavzevii, ATCC 6258, 24 h; read-out: MIC; procedure, shortened: as §1
Clavispora lusitaniae [19] = test: Inhibition of Candida lusitaniae 2446/I growth for 24 hours in vitro.; format: functional; settings: Clavispora lusitaniae, 24 h; read-out: MIC; procedure, shortened: as §1
Lichtheimia corymbifera [20] = test: In vitro inhibition of Absidia corymbifera 272 growth for 48 hours.; format: functional; settings: Lichtheimia corymbifera, 48 h; read-out: MIC; procedure, shortened: as §3
Trichosporon beigelii [21] = test: Inhibition of Trichosporon beigelli 1188 for 48 hours in vitro.; format: functional; settings: Trichosporon beigelii, 48 h; read-out: MIC; procedure, shortened: as §2
Candida albicans [22] = test: Inhibition of Candida albicans ATCC 90028 for 24 hours in vitro.; format: functional; settings: Candida albicans, ATCC 90028, 24 h; read-out: MIC; procedure, shortened: as §1
Lichtheimia corymbifera [23] = test: In vitro inhibition of Absidia corymbifera 272 growth for 24 hours.; format: functional; settings: Lichtheimia corymbifera, 24 h; read-out: MIC; procedure, shortened: as §3
Candida parapsilosis [24] = test: Inhibition of Candida parapsilosis ATCC 22019 growth for 24 hours in vitro.; format: functional; settings: Lodderomyces parapsilosis, ATCC 22019, 24 h; read-out: MIC; procedure, shortened: as §1

Structure (SMILES) | MIC (Pichia kudriavzevii [1]) [µM] | MIC (Trichosporon beigelii [2]) [µM] | MIC (Candida tropicalis [3]) [µM] | MIC (Pichia kudriavzevii [4]) [µM] | MIC (Clavispora lusitaniae [5]) [µM] | MIC (Candida albicans [6]) [µM] | MIC (Nakaseomyces glabratus [7]) [µM] | MIC (Aspergillus fumigatus [8]) [µM] | MIC (Aspergillus fumigatus [9]) [µM] | MIC (Pichia kudriavzevii [10]) [µM] | MIC (Candida albicans [11]) [µM] | MIC (Candida tropicalis [12]) [µM] | MIC (Candida parapsilosis [13]) [µM] | MIC [14] [µM] | MIC (Candida albicans [15]) [µM] | MIC [16] [µM] | MIC (Nakaseomyces glabratus [17]) [µM] | MIC (Pichia kudriavzevii [18]) [µM] | MIC (Clavispora lusitaniae [19]) [µM] | MIC (Lichtheimia corymbifera [20]) [µM] | also measured
O=C1OC(CO)C=C1c1ccc(Cl)c(Cl)c1 (configuration not stated) | 125 (≈ 32.4 µg/mL) | 500 (≈ 130 µg/mL) | 250 (≈ 64.8 µg/mL) | 250 (≈ 64.8 µg/mL) | 250 (≈ 64.8 µg/mL) | 500 (≈ 130 µg/mL) | 62.5 (≈ 16.2 µg/mL) | 62.5 (≈ 16.2 µg/mL) | 250 (≈ 64.8 µg/mL) | 250 (≈ 64.8 µg/mL) | 62.5 (≈ 16.2 µg/mL) | 500 (≈ 130 µg/mL) | 500 (≈ 130 µg/mL) | 15.6 (≈ 4.05 µg/mL) | 250 (≈ 64.8 µg/mL) | 15.6 (≈ 4.05 µg/mL) | 62.5 (≈ 16.2 µg/mL) | 250 (≈ 64.8 µg/mL) | 125 (≈ 32.4 µg/mL) | 125 (≈ 32.4 µg/mL) | MIC (Trichosporon beigelii [21]): > 1000 µM; MIC (Candida albicans [22]): 250 µM (≈ 64.8 µg/mL); MIC (Lichtheimia corymbifera [23]): 125 µM (≈ 32.4 µg/mL); MIC (Candida parapsilosis [24]): 250 µM (≈ 64.8 µg/mL)
O=C1OC(COC(=O)c2ccc(Cl)cc2)C=C1c1ccc(Br)cc1 (configuration not stated) | 7.81 (≈ 3.18 µg/mL) | 3.91 (≈ 1.59 µg/mL) | 7.81 (≈ 3.18 µg/mL) | 15.6 (≈ 6.37 µg/mL) | 7.81 (≈ 3.18 µg/mL) | 7.81 (≈ 3.18 µg/mL) | 1.95 (≈ 0.795 µg/mL) | 0.98 (≈ 0.399 µg/mL) | 3.91 (≈ 1.59 µg/mL) | 15.6 (≈ 6.37 µg/mL) | 1.95 (≈ 0.795 µg/mL) | 15.6 (≈ 6.37 µg/mL) | 15.6 (≈ 6.37 µg/mL) | 1.95 (≈ 0.795 µg/mL) | 3.91 (≈ 1.59 µg/mL) | 3.91 (≈ 1.59 µg/mL) | 1.95 (≈ 0.795 µg/mL) | 7.81 (≈ 3.18 µg/mL) | 3.91 (≈ 1.59 µg/mL) | 15.6 (≈ 6.37 µg/mL) | MIC (Trichosporon beigelii [21]): 15.6 µM (≈ 6.37 µg/mL); MIC (Candida albicans [22]): 3.91 µM (≈ 1.59 µg/mL); MIC (Lichtheimia corymbifera [23]): 7.81 µM (≈ 3.18 µg/mL); MIC (Candida parapsilosis [24]): 7.81 µM (≈ 3.18 µg/mL)
CC(=O)OCC1C=C(c2ccc(Cl)c(Cl)c2)C(=O)O1 (configuration not stated) | 3.91 (≈ 1.18 µg/mL) | 1.95 (≈ 0.587 µg/mL) | 3.91 (≈ 1.18 µg/mL) | 7.81 (≈ 2.35 µg/mL) | 1.95 (≈ 0.587 µg/mL) | 3.91 (≈ 1.18 µg/mL) | 0.98 (≈ 0.295 µg/mL) | 0.98 (≈ 0.295 µg/mL) | 7.81 (≈ 2.35 µg/mL) | 3.91 (≈ 1.18 µg/mL) | 0.49 (≈ 0.148 µg/mL) | 7.81 (≈ 2.35 µg/mL) | 7.81 (≈ 2.35 µg/mL) | 0.98 (≈ 0.295 µg/mL) | 3.91 (≈ 1.18 µg/mL) | 0.98 (≈ 0.295 µg/mL) | 0.98 (≈ 0.295 µg/mL) | 3.91 (≈ 1.18 µg/mL) | 1.95 (≈ 0.587 µg/mL) | 15.6 (≈ 4.71 µg/mL) | MIC (Trichosporon beigelii [21]): 7.81 µM (≈ 2.35 µg/mL); MIC (Candida albicans [22]): 3.91 µM (≈ 1.18 µg/mL); MIC (Lichtheimia corymbifera [23]): 15.6 µM (≈ 4.71 µg/mL); MIC (Candida parapsilosis [24]): 3.91 µM (≈ 1.18 µg/mL)
